We go through two compounds from paper PMC10985026 (Acta Pharmaceutica Sinica. B, 2023).

Assay [1] deals with 4T1 (breast cancer) cells. The experiment in a line: MTT cytotoxicity assay, 4T1. The class given is cell-based, murine. Particulars: read-out: IC50 4T1, 48 h. In general terms: Tetrazolium assays rely on reduction of a dye to a coloured formazan, in cell work by metabolically active cells.
The test system of assay [2] is B16F10 (melanoma) cells. The experiment in a line: MTT cytotoxicity assay, B16F10. The class given is cell-based, murine. Particulars: read-out: IC50 B16F10. Summed up:
(§1)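 Cells were cultured in DMEM/RPMI-1640/MEM with 10% FBS and 1% penicillin–streptomycin at 37 °C, 5% CO2; Renca medium also had 1 mmol/L sodium pyruvate and 2 mmol/L L-glutamine. Cells at about 50% confluence in 96-well plates were exposed to a concentration series for 48 h (DMSO vehicle). MTT was added for 4 h at 37 °C, formazan dissolved in DMSO, and absorbance read on a plate reader. Results are mean ± SD.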

The test system of assay [3] is Renca (kidney cancer) cells. The assay can be described thus: MTT cytotoxicity assay, Renca. It counts as cell-based, murine. Particulars: read-out: IC50 Renca, 48 h. In a few lines: as §1
Assay [4] relates to HUVEC. The experiment in a line: MTT cytotoxicity assay, HUVEC. It counts as cell-based, human. Particulars: read-out: IC50 HUVEC, 48 h. In a few lines:
as §1

Assay [5] has as its system L-929. The assay can be described thus: MTT cytotoxicity assay, L-929. It counts as cell-based, murine. To be noted: read-out: IC50 L-929. Summed up: as §1
In assay [6] the test system is 4T1 subcutaneous tumor. The experiment in a line: Anti-tumor effect in vivo, 4T1 subcutaneous tumor model. Particulars: 4T1-bearing BALB/c mice, after 27 days. Also noted: species or system BALB/c mouse. Summed up: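 Subcutaneous 4T1 tumours were grown in female BALB/c mice (6–8 weeks, 18–20 g). At about 50 mm3 on day 7, mice were randomised to five groups: PBS, each parent drug alone, the parent drugs combined, or test compound. Dosing was i.v. every two days, with body weight and tumour volume measured regularly. Main organs and blood were collected at study end for safety assessment.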

In assay [7] the test system is Sam50 and COX II. The assay can be described thus: Western blot of Sam50 and COX II. It counts as cell-based, murine. To be noted: 4T1, 2 μmol/L, 24 h. Summed up: (§2)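 4T1 cells at about 70% confluence in 6-well plates were treated 24 h with test compound or DMSO vehicle. Protein was extracted in RIPA buffer with PMSF and phosphatase inhibitors, immunoblotted, and detected by enhanced chemiluminescence imaging. Sam50/COX II blots: n = 3.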
Background: In western blotting, separated proteins are transferred to a membrane and probed.

Assay [8] relates to NLRP3 inflammasome. The experiment in a line: Western blot of NLRP3. The class given is cell-based, murine. To be noted: 4T1, 2 μmol/L, 24 h, compared to control group. In a few lines:
as §2

Setting [9] is: MTT, mean ± SD of three experiments.
Setting [10] is: MTT, 48 h, mean ± SD of three experiments.

For orientation: IC50 means the point on the concentration scale where inhibition reaches its midpoint.

Where two headings read alike, the source gives them in different places.

With `O=C1[O][Pt]2([NH][C@@H]3CCCC[C@H]3[NH]2)[O]C1=O` [Oxa, Oxaliplatin], the IC50 in assay [1] (setting [9]) is 13.4 ± 0.66 µM; in assay [2] (setting [10]), 25.9 ± 0.96 µM; in assay [3] (setting [9]) it was greater than 100 µM; in assay [4] (setting [9]) it was 32.5 ± 2.01 µM; in assay [5] (setting [10]), 44.6 ± 0.93 µM. Besides, in assay [6], the “relative tumor volume versus PBS group” value is on record as “no significant difference”. Also, in assay [7], the “protein concentrations of Sam50 and COX II” value is “no significant effect”.

For `CC(=O)Nc1ccc(O)cc1` [APAP, Acetaminophen], the half-maximal inhibitory concentration (IC50) in assay [1] (Mus musculus) was greater than 100 µM; in assay [2] (Mus musculus, B16-F10, 48 h), greater than 100 µM; in assay [3] (Mus musculus, Renca), greater than 100 µM; in assay [4] (Homo sapiens, HUVEC), greater than 100 µM; in assay [5] (Mus musculus, L929, 48 h), 73.3 ± 0.88 µM. Also, in assay [8], the “NLRP3 inflammasome expression upregulation” value was “approximately 1.2 fold”. Moreover, the “relative tumor volume versus PBS group” value in assay [6] is given as “no significant difference”. Moreover, the “protein concentrations of Sam50 and COX II” value in assay [7] is on record as “significantly downregulated”.
